What was measured:
MRC5 [1] = experiment: Cytotoxicity on MRC-5 cells at 3.13 uM; assay type: functional; conditions: Homo sapiens
In short: (§1)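 MRC-5 human diploid embryonic lung cells seeded at 5 000/well, washed after 24 h, then given 2-fold drug dilutions (25, 12.5, 6.25, 3.13 µM) in RPMI + 5% FCS, final DMSO below 0.5%. Incubated 7 days at 37 °C, 5% CO2. MTT colorimetric read-out, scored as % reduction of absorbance at 540 nm versus untreated controls.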

Trypanosoma brucei [2] = experiment: Percentage of activity against Trypanosoma brucei at 3.13 uM; assay type: functional
In short: (§2)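 Bloodstream-form T. brucei in HMI-9 medium, 10 000 parasites/well, exposed to 12.5, 6.25, 3.13 and 1.56 µM drug for 4 days. Read-out is % inhibition of parasite multiplication. Macrophage toxicity judged on mouse primary peritoneal macrophages.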

Trypanosoma brucei [3] = experiment: Percentage of activity against Trypanosoma brucei at 6.25 uM; assay type: functional; in short: as §2
Trypanosoma cruzi [4] = experiment: Percentage of activity against Trypanosoma cruzi at 1.56 uM; assay type: functional
In short: (§3)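 Mouse peritoneal macrophages, 30 000/well, infected after 24 h with about 100 000 T. cruzi trypomastigotes per well plus 2-fold drug dilutions (12.5–1.56 µM). Incubated 4 days at 37 °C, 5% CO2. Methanol-fixed, Giemsa-stained and scored microscopically as % reduction of total parasite load (free trypomastigotes plus intracellular amastigotes) versus untreated controls.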

Leishmania infantum [5] = experiment: Percentage of activity against Leishmania infantum at 3.13 uM; assay type: functional
In short: (§4)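 Starch-stimulated mouse peritoneal macrophages, 30 000/well, infected after 24 h with spleen-derived L. infantum amastigotes (10:1) together with 2-fold drug dilutions (12.5–1.56 µM). Incubated 7 days at 37 °C, 5% CO2. Wright-stained slides scored microscopically as % reduction of total parasite load or of infected macrophages. Uninfected treated cultures judged microscopically for macrophage toxicity.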

Plasmodium falciparum = experiment: In vitro sensitivity for Plasmodium falciparum FcB1R; assay type: functional, organism-based
In short: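 Asynchronous P. falciparum cultures in human erythrocytes (0.5% parasitemia, 1% haematocrit) exposed to serially diluted drug for 24 h at 37 °C. [3H]hypoxanthine (0.5 µCi/well) then added for a further 24 h. Uptake compared with drug-free controls on the same plate. IC50 taken from the concentration–response curve, averaged over independent experiments. DMSO ≤0.1%.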

Trypanosoma cruzi [6] = experiment: Percentage of activity against Trypanosoma cruzi at 6.25 uM Concentration; assay type: functional; in short: as §3
Leishmania infantum [7] = experiment: In Vitro evaluation for the percentage of activity towards Leishmania infantum at 12.5 uM Concentration; assay type: functional; in short: as §4
Trypanosoma cruzi [8] = experiment: Percentage of activity against Trypanosoma cruzi at 12.5 uM; assay type: functional; in short: as §3
MRC5 [9] = experiment: Cytotoxicity on MRC-5 cells at 6.25 uM; assay type: functional; conditions: Homo sapiens; in short: as §1
MRC5 [10] = experiment: Cytotoxicity on MRC-5 cells at 25 uM; assay type: functional; conditions: Homo sapiens; in short: as §1
Trypanosoma brucei [11] = experiment: Percentage of activity against Trypanosoma brucei at 12.5 uM; assay type: functional; in short: as §2
Leishmania infantum [12] = experiment: Percentage of activity against Leishmania infantum 6.25 uM; assay type: functional; in short: as §4
Leishmania infantum [13] = experiment: Percentage of activity against Leishmania infantum at 1.56 uM; assay type: functional; in short: as §4
Trypanosoma cruzi [14] = experiment: Percentage of activity against Trypanosoma cruzi at 3.13 uM; assay type: functional; in short: as §3
MRC5 [15] = experiment: Cytotoxicity on MRC-5 cells at 12.5 uM; assay type: functional; conditions: Homo sapiens; in short: as §1
Trypanosoma brucei [16] = experiment: Percentage of activity against Trypanosoma brucei at 1.56 uM; assay type: functional; in short: as §2
Leishmania infantum [17] = experiment: Percentage of activity against Leishmania infantum at 6.25 uM; Toxic upon mouse primary peritoneal macrophages; assay type: functional, organism-based; in short: as §4
Trypanosoma cruzi [18] = experiment: Percentage of activity against Trypanosoma cruzi at 12.5 uM; Toxic upon mouse primary peritoneal macrophages; assay type: functional, organism-based; in short: as §3
Leishmania infantum [19] = experiment: Percentage of activity against Leishmania infantum at 12.5 uM Concentration; Toxic upon mouse primary peritoneal macrophages; assay type: functional, organism-based; in short: as §4
Trypanosoma cruzi [20] = experiment: In Vitro evaluation for the percentage of activity towards Trypanosoma cruzi at 6.25 uM Concentration; Toxic upon mouse primary peritoneal macrophages; assay type: functional, organism-based; in short: as §3

Row | SMILES | cytotoxicity at 3.13 µM (MRC5 [1]) [%] | Parasite growth inhibition (Trypanosoma brucei [2]) [%] | Inhibition of parasite multiplication (Trypanosoma brucei [3]) [%] | Parasite load reduction (Trypanosoma cruzi [4]) [%] | Percent antileishmanial activity (reduction of parasite load) (Leishmania infantum [5]) [%] | IC50 (Plasmodium falciparum) [nM] | Reduction of T. cruzi parasite load (Trypanosoma cruzi [6]) [%] | Percent inhibition of Leishmania infantum (Leishmania infantum [7]) [%] | T. cruzi parasite load reduction (Trypanosoma cruzi [8]) [%] | cytotoxicity at 6.25 µM (MRC5 [9]) [%] | cytotoxicity at 25 µM (MRC5 [10]) [%] | Inhibition of parasite multiplication (Trypanosoma brucei [11]) [%] | Antileishmanial activity (% reduction of parasite load) (Leishmania infantum [12]) [%] | Antileishmanial activity (% reduction of parasite load) (Leishmania infantum [13]) [%] | Reduction of T. cruzi parasite load (Trypanosoma cruzi [14]) [%] | cytotoxicity at 12.5 µM (MRC5 [15]) [%] | Percent inhibition of parasite multiplication (Trypanosoma brucei [16]) [%] | Cytotoxicity (Leishmania infantum [17]) | Cytotoxicity (Trypanosoma cruzi [18]) | Cytotoxicity (Leishmania infantum [19]) | other results
1 | COc1ccc2nc3cc(Cl)ccc3c(NCCCCN(CCCNc3c4ccc(Cl)cc4nc4ccc(OC)cc34)C(=O)C(C)NC(=O)OC(C)(C)C)c2c1 (stereo unspecified) | 0 | 100 | 100 | 0 | 20 | 330 | 70 | 70 | 90 | 0 | 100 | 100 | 40 | 0 | 20 | 100 | 100 | – | – | – | –
2 | COc1ccc2nc3cc(Cl)ccc3c(NCCCN(CCCNc3c4ccc(Cl)cc4nc4ccc(OC)cc34)C(=O)CNC(=O)OC(C)(C)C)c2c1 | 0 | 100 | 100 | 0 | 40 | 92 | 40 | 80 | 80 | 20 | 100 | 100 | 60 | 0 | 0 | 100 | 100 | – | – | – | –
3 | COc1ccc2nc3cc(Cl)ccc3c(NCCCN(CCCNc3c4ccc(Cl)cc4nc4ccc(OC)cc34)C(=O)CCC(=O)O)c2c1 | 0 | 80 | 95 | 0 | 0 | 270 | 0 | 0 | 0 | 0 | 0 | 100 | 0 | 0 | 0 | 0 | 60 | – | – | – | –
4 | COc1ccc2nc3cc(Cl)ccc3c(NCCCN(CCCNc3c4ccc(Cl)cc4nc4ccc(OC)cc34)C(=O)C(C)N)c2c1 (stereo unspecified) | 20 | 100 | 100 | 0 | 0 | > 500 | 0 | 0 | 0 | 40 | 100 | 100 | 0 | 0 | 0 | 100 | 100 | – | – | – | –
5 | COc1ccc2nc3cc(Cl)ccc3c(NCCCCCCNc3c4ccc(Cl)cc4nc4ccc(OC)cc34)c2c1 | 20 | 99 | 100 | 0 | 0 | 16 | 40 | 40 | 70 | 80 | 100 | 100 | 0 | 0 | 0 | 90 | 90 | – | – | – | –
6 | COc1ccc2nc3cc(Cl)ccc3c(NCCCN(CCCNc3c4ccc(Cl)cc4nc4ccc(OC)cc34)C(=O)CCC(=O)N3CCOCC3)c2c1 | 0 | 100 | 100 | 0 | 0 | 436 | 0 | 0 | 60 | 0 | 60 | 100 | 0 | 0 | 0 | 20 | 100 | – | – | – | –
7 | COc1ccc2nc3cc(Cl)ccc3c(NCCCN(CCCNc3c4ccc(Cl)cc4nc4ccc(OC)cc34)C(=O)C(C)NC(=O)OCC3c4ccccc4-c4ccccc43)c2c1 (stereo unspecified) | 100 | 100 | 100 | 0 | 40 | 232 | – | – | – | 100 | 100 | 100 | – | 0 | 0 | 100 | 100 | Toxic | Toxic | Toxic | Cytotoxicity (Trypanosoma cruzi [20]): Toxic
8 | COc1ccc2nc3cc(Cl)ccc3c(NCCCN(CCCNc3c4ccc(Cl)cc4nc4ccc(OC)cc34)C(=O)C(CN)NC(=O)OC(C)(C)C)c2c1 (stereo unspecified) | 0 | 100 | 100 | 0 | 0 | 307 | – | – | – | 0 | 39 | – | – | 0 | 40 | 37 | 99 | Toxic | Toxic | Toxic | Cytotoxicity (Trypanosoma cruzi [20]): Toxic
9 | COc1ccc2nc3cc(Cl)ccc3c(NCCCN(CCCNc3c4ccc(Cl)cc4nc4ccc(OC)cc34)C(=O)C(N)CN)c2c1 (stereo unspecified) | 0 | 100 | 100 | 0 | 0 | > 500 | – | – | – | 0 | 0 | – | – | 0 | 40 | 0 | 99 | Toxic | Toxic | Toxic | Cytotoxicity (Trypanosoma cruzi [20]): Toxic

— ChEMBL document CHEMBL1133105, “Antimalarial, antitrypanosomal, and antileishmanial activities and cytotoxicity of bis(9-amino-6-chloro-2-methoxyacridines): influence of the linker” (J Med Chem, 2000)
